Calls of active or inactive are those of the source. The calls are words filed in the database; no cut-off is given here.
How the values were obtained:
SH-SY5Y [1] = test: Cytotoxicity against human SH-SY5Y cells assessed as reduction in cell viability at 5 to 10 uM measured after 24 hrs by MTS assay; type: cell-based
Procedure, shortened: (§1)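 SH-SY5Y human neuroblastoma cells grown in Advanced DMEM with 10% FBS at 37 °C, 5% CO2, and switched to serum-depleted medium before treatment. Compounds (20 mM DMSO stocks) were applied at 5, 10 or 50 μM for 24 h. Viability read by MTS assay.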

[2] = Cytotoxicity against human SH-SY5Y cells assessed as cell viability at 50 uM measured after 24 hrs by MTS assay relative to control; type: cell-based; details: read-out: Activity; procedure, shortened: as §1
SH-SY5Y [3] = test: Neuroprotective activity against 6-OHDA-induced toxicity in human SH-SY5Y cells assessed as LDH release at 5 uM pretreated for 30 mins followed by 6-OHDA challenge and measured after 24 hrs by cytotox-onetm homogeneous membrane integrity assay (reference value: 135%); type: functional
SH-SY5Y [4] = test: Neuroprotective activity against 6-OHDA-induced toxicity in human SH-SY5Y cells assessed as reduction in propidium iodide positive cells at 5 uM pretreated for 30 mins followed by 6-OHDA challenge and measured after 24 hrs by propidium iodide staining-based flow cytometric analysis relative to 6-OHDA; type: functional
Procedure, shortened: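 SH-SY5Y cells were grown in Advanced DMEM with 10% FBS at 37 °C, 5% CO2 to 80% confluence, then switched to serum-depleted medium. Compound (5 μM, from a 20 mM DMSO stock) was added 30 min before 6-OHDA (100 μM). After 24 h, PI staining was read by flow cytometry. Runs were n ≥ 2, each in duplicate, with one-way ANOVA and Bonferroni.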

[5] = Apparent permeability in Sprague-Dawley rat ileum at 50 uM measured after 20 mins LC-MS/MS analysis; type: ADME, tissue-based
[6] = Chemical stability of the compound in D2O measured incubated for >1 year at room temperature under dark condition by NMR analysis; type: physicochemical
Mus musculus [7] = test: Ex vivo inhibition of MAOA/MAOB in Swiss mouse brain homogenates assessed as residual activity at 60 mg/kg, ip measured after 30 mins using p-tyramine as substrate by amplex red reagent-based horseradish peroxidase-coupled fluorescence assay relative to control; type: functional
Procedure, shortened: (§2)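 Male Swiss mice (n = 3 per group) received 60 mg/kg ip in 0.9% saline, or saline alone, 30 min before brain homogenate preparation. […] Residual activity reported as mean ± SD, n = 1 in triplicate.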

[8] = molecular target: T1, Amine oxidase [flavin-containing] B (Mus musculus, UniProt Q8BW75); test: Inhibition of MAOB in Swiss mouse brain homogenates assessed as residual activity at 50 uM using benzylamine as substrate preincubated for 10 mins followed by substrate addition by amplex red reagent-based horseradish peroxidase-coupled fluorescence assay relative to control; type: tissue-based; details: read-out: Activity
T1 sequence (Q8BW75 whole entry): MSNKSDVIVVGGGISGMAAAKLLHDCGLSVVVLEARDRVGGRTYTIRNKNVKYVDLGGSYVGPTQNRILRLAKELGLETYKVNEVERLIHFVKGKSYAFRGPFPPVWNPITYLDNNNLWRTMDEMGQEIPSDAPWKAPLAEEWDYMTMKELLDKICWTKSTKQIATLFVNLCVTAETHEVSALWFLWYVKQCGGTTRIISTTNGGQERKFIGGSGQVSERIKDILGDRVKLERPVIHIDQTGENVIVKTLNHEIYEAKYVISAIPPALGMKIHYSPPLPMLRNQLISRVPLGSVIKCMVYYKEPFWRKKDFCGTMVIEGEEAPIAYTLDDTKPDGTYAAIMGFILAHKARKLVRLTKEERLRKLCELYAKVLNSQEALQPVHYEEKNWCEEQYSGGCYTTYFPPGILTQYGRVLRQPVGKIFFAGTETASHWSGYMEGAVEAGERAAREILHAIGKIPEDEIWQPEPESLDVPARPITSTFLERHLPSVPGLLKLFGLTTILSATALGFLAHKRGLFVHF

Mus musculus [9] = test: Ex vivo inhibition of MAOB in Swiss mouse brain homogenates assessed as residual activity at 60 mg/kg, ip measured after 30 mins using benzylamine as substrate by amplex red reagent-based horseradish peroxidase-coupled fluorescence assay relative to control; type: functional; procedure, shortened: as §2
Mus musculus [10] = test: Ex vivo inhibition of MAOB in ip dosed Swiss mouse brain homogenates measured after 30 mins using benzylamine as substrate by amplex red reagent-based horseradish peroxidase-coupled fluorescence assay; type: functional; details: 0.5 h
Mus musculus [11] = test: (§3) Ex vivo inhibition of MAOB in Swiss mouse brain homogenates assessed as residual activity at 0.3 mg/kg, ip measured after 30 mins using benzylamine as substrate by amplex red reagent-based horseradish peroxidase-coupled fluorescence assay relative to control; type: functional
Mus musculus [12] = test: as §3, with “ip administered once daily for 10 days” for “ip”, “measured” for “measured after”, “mins post-last dose” for “mins”; type: functional
Mus musculus [13] = test: Ex vivo inhibition of MAOB in Swiss mouse brain homogenates assessed as residual activity at 30 mg/kg, po administered via gavage measured after 90 mins using benzylamine as substrate by amplex red reagent-based horseradish peroxidase-coupled fluorescence assay relative to control; type: functional
Mus musculus [14] = test: Effect on spontaneous locomotor activity in Swiss mouse assessed as change in number of light beam crossings at 0.3 mg/kg, ip administered […] and monitored for 5 mins; type: ADME, organism-based; details: in vivo
Mus musculus [15] = test: Effect on spontaneous locomotor activity in Swiss mouse assessed as change in number of light beam crossings at >10 mg/kg, ip measured after 30 mins and monitored for 5 mins; type: ADME, organism-based; details: in vivo
Procedure, shortened: (§4)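 Male Swiss mice given single ip doses of ≥10 mg/kg in 0.9% saline, tested 30 min later in the hole-board test combined with spontaneous locomotor activity recording.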

Mus musculus [16] = test: Effect on behavioral changes in Swiss mouse at >10 mg/kg, ip measured after 30 mins and monitored for 5 mins by hole-board test; type: ADME, organism-based; details: in vivo; procedure, shortened: as §4
Mus musculus [17] = test: Effect on behavioral changes in Swiss mouse at 0.3 mg/kg, ip administered […] and monitored for 5 mins by hole-board test; type: ADME, organism-based; details: in vivo
[18] = Toxicity in Swiss mouse assessed as change in body weight at 0.3 mg/kg, ip administered once daily for 10 days measured during compound dosing; type: organism-based; details: in vivo, 240 h
[19] = Toxicity in Swiss mouse assessed as change in behavior at 0.3 mg/kg, ip administered once daily for 10 days measured during compound dosing; type: organism-based; details: in vivo, 240 h
[20] = Thermodynamic solubility of the compound in pH 7.4 phosphate buffered saline assessed per […] at 7 to 9 mg incubated for 24 hrs under shaking condition by HPLC analysis; type: physicochemical; details: in vitro, pH 7.4, 24 h
[21] = Photoisomerization of the compound in D2O incubated for 7 days under sunlight by NMR analysis
[22] = molecular target: T2, Amine oxidase [flavin-containing] A (Mus musculus, UniProt Q64133); test: Inhibition of MAOA in Swiss mouse brain homogenates assessed as residual activity at 50 uM using 5-HT as substrate preincubated for 10 mins followed by substrate addition by amplex red reagent-based horseradish peroxidase-coupled fluorescence assay relative to control; type: tissue-based; details: read-out: Activity
T2 sequence (Q64133 whole entry): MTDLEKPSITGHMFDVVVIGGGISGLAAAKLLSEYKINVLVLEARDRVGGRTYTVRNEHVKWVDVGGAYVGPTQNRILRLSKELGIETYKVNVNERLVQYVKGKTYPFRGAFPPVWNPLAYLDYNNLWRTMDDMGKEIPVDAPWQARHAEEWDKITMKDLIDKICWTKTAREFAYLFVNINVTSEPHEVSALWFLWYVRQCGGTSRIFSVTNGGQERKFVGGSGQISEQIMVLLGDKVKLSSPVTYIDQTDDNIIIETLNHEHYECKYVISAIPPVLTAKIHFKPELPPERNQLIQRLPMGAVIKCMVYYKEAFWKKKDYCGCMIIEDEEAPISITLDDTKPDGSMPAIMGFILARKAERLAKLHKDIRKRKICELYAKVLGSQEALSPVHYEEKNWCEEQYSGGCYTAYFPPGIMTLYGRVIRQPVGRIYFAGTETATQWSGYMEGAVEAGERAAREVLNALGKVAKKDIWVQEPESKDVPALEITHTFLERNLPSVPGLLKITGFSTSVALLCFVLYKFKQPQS

Mus musculus [23] = test: Ex vivo inhibition of MAOA in Swiss mouse brain homogenates assessed as residual activity at 60 mg/kg, ip measured after 30 mins using 5-HT as substrate by amplex red reagent-based horseradish peroxidase-coupled fluorescence assay relative to control; type: functional; procedure, shortened: as §2
Mus musculus [24] = test: Ex vivo inhibition of MAOA in ip dosed Swiss mouse brain homogenates measured after 30 mins using 5-HT as substrate by amplex red reagent-based horseradish peroxidase-coupled fluorescence assay; type: functional
Mus musculus [25] = test: Ex vivo inhibition of MAOA in Swiss mouse brain homogenates assessed as residual activity at 0.3 mg/kg, ip measured after 30 mins using 5-HT as substrate by amplex red reagent-based horseradish peroxidase-coupled fluorescence assay relative to control; type: functional
Mus musculus [26] = test: Ex vivo inhibition of MAOA in Swiss mouse brain homogenates assessed as residual activity at 0.3 mg/kg, ip administered once daily for 10 days measured 30 mins post-last dose using 5-HT as substrate by amplex red reagent-based horseradish peroxidase-coupled fluorescence assay relative to control; type: functional
Mus musculus [27] = test: Ex vivo inhibition of MAOA in Swiss mouse brain homogenates assessed as residual activity at 30 mg/kg, po administered via gavage measured after 90 mins using 5-HT as substrate by amplex red reagent-based horseradish peroxidase-coupled fluorescence assay relative to control; type: functional
[28] = Apparent permeability across absorptive direction in Sprague-Dawley rat ileum at 50 uM measured after 20 mins LC-MS/MS analysis; type: ADME, tissue-based
[29] = Apparent permeability across eliminatory direction in Sprague-Dawley rat ileum at 50 uM measured after 20 mins LC-MS/MS analysis; type: ADME, tissue-based
Mus musculus [30] = test: Antidepressant-like activity in Swiss mouse assessed as reduction in immobility time at 1 to 30 mg/kg, ip administered as single dose for 30 mins prior to testing measured for last 4 mins of 6 mins test by tail suspension test; type: functional, organism-based
Mus musculus [31] = test: Antianxiety activity in Swiss mouse assessed as increase in open arm entries at 3 mg/kg, ip measured after 30 mins and monitored for 5 mins by elevated plus maze test relative to control; type: functional
Mus musculus [32] = test: Antianxiety activity in Swiss mouse assessed as increase in time spent in open arm entries at 3 mg/kg, ip measured after 30 mins and monitored for 5 mins by elevated plus maze test relative to control; type: functional
Mus musculus [33] = test: Effect on spontaneous locomotor activity in Swiss mouse assessed as change in number of light beam crossings at 3 mg/kg, ip measured after 30 mins and monitored for 5 mins; type: ADME, organism-based; details: in vivo
Mus musculus [34] = test: Antidepressant-like activity in Swiss mouse assessed as reduction in immobility time at 0.3 mg/kg, ip administered once daily for 10 days measured for last 4 mins of 6 mins test at 30 mins post-last dose test by tail suspension test; type: functional, organism-based
Procedure, shortened: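 Male Swiss mice injected ip daily with 0.3 mg/kg in 0.9% saline for 10 days (n = 10; saline controls n = 8). Tail suspension test on day 10, 30 min after the injection. Immobility time reported as mean ± SEM and compared by unpaired t-test.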

Mus musculus [35] = test: Antianxiety activity in Swiss mouse at 0.3 mg/kg, ip […] and monitored for 5 mins by elevated plus maze test; type: functional, organism-based

With `C#CCN1CCC(/C=C/c2ccc(C(F)(F)F)cc2)CC1.Cl` the Activity (SH-SY5Y [1]) was “Non-Toxic”, the viability at 24 h, 50 µM [2] was greater than 80% and the Activity (SH-SY5Y [3]) was 87%. The “fold change (FC)” value (SH-SY5Y [4]) was 0.65 and the Papp [5] was “Impermeable”.

With `C#CCN1CCC(CCc2ccc(C(F)(F)F)cc2)CC1.Cl` the Stability [6] was “Stable”, the Activity (SH-SY5Y [1]) was “Non-Toxic” and the viability at 24 h, 50 µM [2] was greater than 80%. It also gave an Activity (Mus musculus [7]) of 77.2%, an activity at 50 µM [8] of -7.7% and an Activity (Mus musculus [9]) of 24.3%. For the same molecule, the ED50 (Mus musculus [10]) was 1.38 mg/kg, the Activity (Mus musculus [11]) was 83.4% and the Activity (Mus musculus [12]) was 28.3%. The Activity (Mus musculus [13]) was 30.5%, the Activity (Mus musculus [14]) was “Toxic” and the Activity (Mus musculus [15]) was “Toxic”. For the same molecule, the Activity (Mus musculus [16]) was “Toxic”, the Activity (Mus musculus [17]) was “Toxic” and the Activity [18] was “Non-Toxic”. For the same molecule, the Activity [19] was “Non-Toxic”.

With `C#CCN1CCC(/C=C\c2cccc(F)c2)CC1.Cl` the Therm solubility [20] was no less than 34.4 mg/mL, the Stability [6] was “Stable” and the Drug metabolism [21] was “Metabolite not detected”. For the same molecule, the Activity (SH-SY5Y [1]) was “Non-Toxic”, the viability at 24 h, 50 µM [2] was greater than 80% and the activity at 50 µM [22] was -1.3%. The Activity (Mus musculus [23]) was 1.6%, the Activity (Mus musculus [7]) was 14.2% and the inhibition (Mus musculus [24]) was “Dose-dependent effect”. It also gave an ED50 (Mus musculus [24]; 0.5 h) of 0.43 mg/kg, an Activity (Mus musculus [25]) of 67.8% and an Activity (Mus musculus [26]) of 9.5%. The Activity (Mus musculus [27]) was 45.3%, the Papp A→B at 20 min, 50 µM [28] was 10.8 ×10⁻⁶ cm/s and the Papp at 20 min, 50 µM [29] was 35.4 ×10⁻⁶ cm/s. The Activity (Mus musculus [30]) was “inactive”, the “fold change (FC)” value (Mus musculus [31]) was 2 and the “fold change (FC)” value (Mus musculus [32]) was 2.1. For the same molecule, the Activity (Mus musculus [33]) was “Non-Toxic”, the Activity (Mus musculus [34]) was “Active” and the Activity (Mus musculus [35]) was “inactive”. The Activity (Mus musculus [14]) was “Non-Toxic”, the Activity [18] was “Non-Toxic” and the Activity [19] was “Non-Toxic”.
